Test results: ChEMBL document CHEMBL2021913, “Synthesis and biological evaluation of some novel thiazole substituted benzotriazole derivatives” (2012)
≈ marks a conversion by molar mass, not a printed value. Calls of active or inactive are those of the source. The rule behind the calls is not given here.

Assays:
Assay type in all cases: functional
Candida albicans [1] = assay: Antimicrobial activity against Candida albicans 3471 at 128 ug/disc at 37 degC after 24 to 72 hrs by agar-well diffusion assay; settings: for zone of inhibition at 128 µg/disc: read-out: DIZ
In short: (§1)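 Potato dextrose agar base plates overlaid with seeded agar cooled to 40 °C and inoculated with spores from 10-day cultures, final 1 × 10⁶ spores/mL. Compounds dissolved in DMSO at 128 µg/mL and applied on 6 mm filter-paper discs placed on chilled seeded medium. Nystatin positive control, DMSO negative control. Incubation 24–72 h at 37 °C. Inhibition zone diameter read by vernier caliper.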

Pseudomonas aeruginosa [2] = assay: Antimicrobial activity against Pseudomonas aeruginosa 2036 at 35 degC after 18 to 24 hrs by NCCLS method based antimicrobial assay; settings: for MBC: read-out: MBC99.9
Escherichia coli [3] = assay: Antimicrobial activity against Escherichia coli 2109 at 35 degC after 18 to 24 hrs by NCCLS method based antimicrobial assay; settings: for MBC: read-out: MBC99.9
Candida albicans [4] = assay: Antimicrobial activity against Candida albicans 3471 at 35 degC after 48 hrs by CLSI method based antimicrobial assay; settings: for MFC: read-out: MFC99.9
In short: (§2)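 Broth microdilution following CLSI guidelines over 256 to 1 µg/mL. MIC90 is the lowest concentration completely inhibiting growth. For MFC, 0.1 mL from each tube spread on agar and CFU counted after 48 h at 35 °C; MFC is lowest concentration killing 99.9% of inoculum. MFC/MIC ratio calculated: […], ≤4 as fungicidal.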

Staphylococcus aureus [5] = assay: Antimicrobial activity against Staphylococcus aureus 2079 at 128 ug/disc at 35 degC after 24 hrs by agar-well diffusion assay; settings: for zone of inhibition at 128 µg/disc: Staphylococcus aureus, 2079, 24 h, read-out: DIZ
In short: (§3)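 Agar-well diffusion: 24 h bacterial cultures adjusted to 0.5 McFarland (1.5 × 10⁸ CFU/mL) and mixed into molten Mueller-Hinton agar before pouring. 6 mm wells punched and each filled with 50 µL of compound stock or control. Plates incubated 35 °C for 24 h. Zone of growth inhibition diameter measured with vernier caliper.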

Aspergillus niger [6] = assay: Antimicrobial activity against Aspergillus niger 545 at 35 degC after 48 hrs by CLSI method based antimicrobial assay; settings: Aspergillus niger, 545, 48 h; for MFC: read-out: MFC99.9; in short: as §2
Staphylococcus aureus [7] = assay: Antimicrobial activity against Staphylococcus aureus 2079 at 35 degC after 18 to 24 hrs by NCCLS method based antimicrobial assay; settings: for MBC: read-out: MBC99.9
Aspergillus niger [8] = assay: Ratio of MFC99.9 to MIC90 for Aspergillus niger 545 at 35 degC after 48 hrs by CLSI method based antimicrobial assay; in short: as §2
Escherichia coli [9] = assay: Antimicrobial activity against Escherichia coli 2109 at 128 ug/disc at 35 degC after 24 hrs by agar-well diffusion assay; settings: for zone of inhibition at 128 µg/disc: Escherichia coli, 2109, 24 h, read-out: DIZ; in short: as §3
Aspergillus niger [10] = assay: Antimicrobial activity against Aspergillus niger 545 at 128 ug/disc at 37 degC after 24 to 72 hrs by agar-well diffusion assay; settings: read-out: DIZ; in short: as §1
Bacillus subtilis [11] = assay: Antimicrobial activity against Bacillus subtilis 2250 at 128 ug/disc at 35 degC after 24 hrs by agar-well diffusion assay; settings: for zone of inhibition at 128 µg/disc: Bacillus subtilis, 2250, 24 h, read-out: DIZ; in short: as §3
Pseudomonas aeruginosa [12] = assay: Antimicrobial activity against Pseudomonas aeruginosa 2036 at 128 ug/disc at 35 degC after 24 hrs by agar-well diffusion assay; settings: for zone of inhibition at 128 µg/disc: Pseudomonas aeruginosa, 2036, 24 h, read-out: DIZ; in short: as §3
Bacillus subtilis [13] = assay: Antimicrobial activity against Bacillus subtilis 2250 at 35 degC after 18 to 24 hrs by NCCLS method based antimicrobial assay; settings: for MBC: read-out: MBC99.9
Candida albicans [14] = assay: Ratio of MFC99.9 to MIC90 for Candida albicans 3471 at 35 degC after 48 hrs by CLSI method based antimicrobial assay; in short: as §2

Row | SMILES | MIC (Pseudomonas aeruginosa [2]) | MIC (Escherichia coli [3]) | MIC (Candida albicans [4]; Candida albicans, 3471, 48 h) [µg/mL] | MIC (Aspergillus niger [6]) [µg/mL] | MIC (Staphylococcus aureus [7]) | MIC (Bacillus subtilis [13]) | zone of inhibition at 128 µg/disc (Candida albicans [1]) [mm] | MBC (Pseudomonas aeruginosa [2]) [µg/mL] | MBC (Escherichia coli [3]) [µg/mL] | MFC (Candida albicans [4]; Candida albicans, 3471, 48 h) [µg/mL] | MFC (Aspergillus niger [6]) [µg/mL] | Ratio (Aspergillus niger [8]) | zone of inhibition at 128 µg/disc (Escherichia coli [9]) [mm] | zone of inhibition at 128 µg/disc (Aspergillus niger [10]) [mm] | zone of inhibition at 128 µg/disc (Pseudomonas aeruginosa [12]) [mm] | Ratio (Candida albicans [14]) | diameter of the inhibition zone (DIZ) (Staphylococcus aureus [5]) | MBC99.9 (Staphylococcus aureus [7]) | diameter of the inhibition zone (DIZ) (Bacillus subtilis [11]) | MBC99.9 (Bacillus subtilis [13]) | other results
1 | Clc1ccc(-c2csc(N/N=C(/Cn3nnc4ccccc43)c3ccc(Br)cc3)n2)cc1 | 16 µg/mL (≈ 30.5 µM) | 64 µg/mL (≈ 122 µM) | – | 64 (≈ 122 µM) | inactive | inactive | – | 32 (≈ 61.1 µM) | 128 (≈ 244 µM) | – | 128 (≈ 244 µM) | 2 | 21.8 | 15.2 | 21.2 | – | inactive | inactive | inactive | inactive | diameter of the inhibition zone (DIZ) (Candida albicans [1]): inactive; MFC99.9 (Candida albicans [4]): inactive; MIC (Candida albicans [4]): inactive
2 | O=[N+]([O-])c1ccc(-c2csc(N/N=C(/Cn3nnc4ccccc43)c3ccc(Cl)cc3)n2)cc1 | 64 µg/mL (≈ 131 µM) | inactive | – | 128 (≈ 261 µM) | inactive | inactive | – | 128 (≈ 261 µM) | – | – | 256 (≈ 523 µM) | 2 | – | 13.6 | 16.4 | – | inactive | inactive | inactive | inactive | diameter of the inhibition zone (DIZ) (Candida albicans [1]): inactive; MBC99.9 (Escherichia coli [3]): inactive; MFC99.9 (Candida albicans [4]): inactive; MIC (Candida albicans [4]): inactive; diameter of the inhibition zone (DIZ) (Escherichia coli [9]): inactive
3 | Fc1ccc(/C(Cn2nnc3ccccc32)=N\Nc2nc(-c3cc(C(F)(F)F)cc(C(F)(F)F)c3)cs2)cc1 | inactive | inactive | 32 (≈ 56.7 µM) | 32 (≈ 56.7 µM) | 128 µg/mL (≈ 227 µM) | 32 µg/mL (≈ 56.7 µM) | 17.4 | – | – | 64 (≈ 113 µM) | 128 (≈ 227 µM) | 4 | – | 17.5 | – | 2 | – | – | – | – | MBC99.9 (Pseudomonas aeruginosa [2]): inactive; MBC99.9 (Escherichia coli [3]): inactive; zone of inhibition at 128 µg/disc (Staphylococcus aureus [5]): 19.2 mm; MBC (Staphylococcus aureus [7]): 128 µg/mL (≈ 227 µM); diameter of the inhibition zone (DIZ) (Escherichia coli [9]): inactive; zone of inhibition at 128 µg/disc (Bacillus subtilis [11]): 24.1 mm; diameter of the inhibition zone (DIZ) (Pseudomonas aeruginosa [12]): inactive; MBC (Bacillus subtilis [13]): 64 µg/mL (≈ 113 µM)

Now from value to molecule, other results behind:

Row | MIC (Pseudomonas aeruginosa [2]) | MIC (Escherichia coli [3]) | MIC (Candida albicans [4]; Candida albicans, 3471, 48 h) [µg/mL] | MIC (Aspergillus niger [6]) [µg/mL] | MIC (Staphylococcus aureus [7]) | MIC (Bacillus subtilis [13]) | SMILES | zone of inhibition at 128 µg/disc (Candida albicans [1]) [mm] | MBC (Pseudomonas aeruginosa [2]) [µg/mL] | MBC (Escherichia coli [3]) [µg/mL] | MFC (Candida albicans [4]; Candida albicans, 3471, 48 h) [µg/mL] | MFC (Aspergillus niger [6]) [µg/mL] | Ratio (Aspergillus niger [8]) | zone of inhibition at 128 µg/disc (Escherichia coli [9]) [mm] | zone of inhibition at 128 µg/disc (Aspergillus niger [10]) [mm] | zone of inhibition at 128 µg/disc (Pseudomonas aeruginosa [12]) [mm] | Ratio (Candida albicans [14]) | diameter of the inhibition zone (DIZ) (Staphylococcus aureus [5]) | MBC99.9 (Staphylococcus aureus [7]) | diameter of the inhibition zone (DIZ) (Bacillus subtilis [11]) | MBC99.9 (Bacillus subtilis [13]) | other results
4 | 128 µg/mL (≈ 276 µM) | 64 µg/mL (≈ 138 µM) | 16 (≈ 34.6 µM) | 16 (≈ 34.6 µM) | 64 µg/mL (≈ 138 µM) | 128 µg/mL (≈ 276 µM) | Fc1ccc(-c2csc(N/N=C(/Cn3nnc4ccccc43)c3ccc(Cl)cc3)n2)cc1 | 21.3 | 256 (≈ 553 µM) | 128 (≈ 276 µM) | 64 (≈ 138 µM) | 32 (≈ 69.1 µM) | 2 | 17.6 | 20.1 | 14.3 | 4 | – | – | – | – | zone of inhibition at 128 µg/disc (Staphylococcus aureus [5]): 24.7 mm; MBC (Staphylococcus aureus [7]): 32 µg/mL (≈ 69.1 µM); zone of inhibition at 128 µg/disc (Bacillus subtilis [11]): 16.9 mm; MBC (Bacillus subtilis [13]): 128 µg/mL (≈ 276 µM)
5 | inactive | 128 µg/mL (≈ 216 µM) | 128 (≈ 216 µM) | 32 (≈ 54.1 µM) | inactive | inactive | O=[N+]([O-])c1ccc(/C(Cn2nnc3ccccc32)=N\Nc2nc(-c3cc(C(F)(F)F)cc(C(F)(F)F)c3)cs2)cc1 | 19 | – | 256 (≈ 433 µM) | 256 (≈ 433 µM) | 64 (≈ 108 µM) | 2 | 15 | 17.9 | – | 2 | inactive | inactive | inactive | inactive | MBC99.9 (Pseudomonas aeruginosa [2]): inactive; diameter of the inhibition zone (DIZ) (Pseudomonas aeruginosa [12]): inactive
